Granule exo inh – blocks lytic granule exocytosis | TALL-104 LAMP-1 surface exposure, flow cytometry; cells stimulated with thapsigargin and PMA | inhibition, % at 10 µM | 360,000 tested, 0.66% active;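 active = inhibition above about 55%, limit read from the data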
rCAG RNA binder – r(CAG) repeat RNA binding | TO-PRO-1 dye displacement fluorescence | inhibition, % at 3 µM | 370,000 tested, 1.3% active;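 active = inhibition above the plate cutoff, the mean of all test compounds on that plate plus 3 SD, cut at about 35% in these data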;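 also: 0% = DMSO alone and 100% = 100 µM mitoxantrone as full dye displacement; higher means more dye released from RNA so lower well fluorescence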
V-ATPase pHluor – regulators of yeast V-ATPase proton transport | 350,000 tested, 0.37% active | S. cerevisiae, pHLuorin cytosolic pH fluorescence | response, % at 10 µM; in the data active = response mostly above about 7.3%, no sharp cut-off; inactive = mostly below about 5.4%; also: actives read high
MPTP inh – inhibitors of mitochondrial permeability transition pore. isolated mouse mitochondria, Ca2+ swelling absorbance, 30 min. inhibition, % at 10 µM. 360,000 tested, 1.4% active;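 active = inhibition of 50% or more, scaled per plate between neutral and stimulator controls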;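 also: 0% = DMSO wells given calcium and 100% = 1 mM EGTA wells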
Beta2AR agonist – activates human beta-2 adrenergic receptor causing internalization | 340,000 tested, 0.43% active | P07550 | Am2.2-beta2AR cells, FAP receptor internalization, flow cytometry | response, % (test concentration not listed);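 active = response above a set limit, near 3 SD of response in nonfluorescent compounds, cut at about 42% in these data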
Target sequence (P07550 whole entry, looked up): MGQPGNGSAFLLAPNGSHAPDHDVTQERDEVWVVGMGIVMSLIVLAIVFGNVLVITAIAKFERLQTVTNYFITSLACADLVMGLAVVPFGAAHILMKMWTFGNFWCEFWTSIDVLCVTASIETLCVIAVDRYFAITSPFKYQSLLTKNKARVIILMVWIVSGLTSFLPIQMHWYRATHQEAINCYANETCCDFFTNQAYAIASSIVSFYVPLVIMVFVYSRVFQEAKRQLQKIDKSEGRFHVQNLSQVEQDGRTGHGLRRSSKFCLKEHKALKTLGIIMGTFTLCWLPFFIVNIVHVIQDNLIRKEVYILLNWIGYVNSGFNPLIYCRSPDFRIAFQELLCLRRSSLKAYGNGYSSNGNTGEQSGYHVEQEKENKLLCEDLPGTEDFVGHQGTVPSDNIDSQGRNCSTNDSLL
T cell modulator – T cell immune modulation candidate; 2C CD8+ T cell-vesicle binding, flow cytometry; active compounds read low; response (vesicle binding), % at 7 µM; 330,000 tested, 0.068% active; AID 2052;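 active = response, share of CD8 T cells binding vesicles, and their 90th percentile fluorescence all below set limits, cut at about 80% in these data, passing the limit was not always enough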;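 also: values below 100% mean blocked vesicle binding to the CD8+ T cells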
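System: murine 2C transgenic CD8+ T lymphocytes; also added: QL9-loaded Drosophila micro-vesicles; times: binding 1.5 h at 37 °C; measured by: flow cytometry, PE anti-B7-1 (FL2) versus Alexa647 anti-CD8 (FL8), PFA-fixed; control set: Peptide-free naked vesicles (low) and QL9 vesicles with 0.7% DMSO vehicle (high)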
rCAG bind conf – r(CAG) RNA repeat binding, confirmation | shares compounds with rCAG RNA binder | TO-PRO-1 dye displacement fluorescence | inhibition, % at 3 µM | 4,300 tested, 70% active;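 active = inhibition above a per-plate cutoff, the mean inhibition of sample wells plus 3 SD, cut at about 35% in these data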;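 also: loss of TO-PRO-1 fluorescence as compound displaces dye from 1x1 AA loop RNA; 0% = DMSO only wells and 100% = 100 µM mitoxantrone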
DNA CAG counter – disrupts DNA CAG TO-PRO-1 complex, flagging rCAG hits; shares compounds with rCAG RNA binder; d(CAG) DNA oligo TO-PRO-1 dye displacement, fluorescence; inhibition, % at 3 µM; 4,300 tested, 94% active; AID 652068;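 active = inhibition above its plate's cutoff, the mean test-well inhibition plus 3 SD, cut at about 4.8% in these data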;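 also: 0% = DNA dye mix with DMSO and 100% = 100 µM mitoxantrone; hits displace the dye from DNA and so lower well fluorescence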
dCAG dye DR – counter-screen for rCAG binders: inhibitors of DNA CAG TO-PRO-1 complex. shares compounds with rCAG RNA binder. DNA CAG/GTC duplex TO-PRO-1 dye displacement fluorescence. IC50, µM. 250 tested, 20% active; in the data active = IC50 below about 10 µM
An asterisk follows results filed as active; i = inactive; x = no result given. Shown are actives, neighbours in structure and some others; about 3.8% of the full set was active somewhere.

SMILES	Granule exo inh	rCAG RNA binder	V-ATPase pHluor	MPTP inh	Beta2AR agonist	T cell modulator	rCAG bind conf	DNA CAG counter	others
Cc1ccc(-c2cc(C(F)(F)F)c(C#N)c(SCC(=O)O)n2)cc1	-1	48*	2	1	11	154	24	5.0*
O=C(C1CCCN1S(=O)(=O)c1cccc([N+](=O)[O-])c1)N1CCN(c2ccccc2)CC1 (stereo not drawn)	x	1	x	x	x	x	x	x
O=C(O)C(Cc1ccccc1)N1C(=O)/C(=C/C=C/c2ccco2)SC1=S (stereo not drawn)	-1	90*	8	2	0	x	92*	68*
CC(=O)NC(c1ccc(C(C)C)cc1)c1c(O)ccc2ccccc12 (stereo not drawn)	-4	7	0	17	-7	247	x	x
Cc1ccc(S(=O)(=O)N2[C@@H](c3ccccc3)C(C(=O)O)=CC[C@H]2c2ccc(C(C)C)cc2)cc1	-4	81*	0	-3	-11	740	78*	41*
COc1ccc(-c2cc(C)nc(SCc3cccc(C(=O)O)c3)n2)cc1	-2	47*	-5	-1	1	271	49*	9.7*	dCAG dye DR=>30
COC(=O)[C@]12C[C@H](CC(=O)N3CCSCC3)C(=O)N(CCC3=CCCCC3)C1=C[C@H](C1CCCC1)O[C@@H]2C	x	3	x	x	x	x	x	x
O=C(NC(=S)Nc1ccc(Cl)c(C(=O)O)c1)c1cccc(COc2ccccc2)c1	7	71*	4	1	7	437	67*	30*
COC(=O)[C@]12C[C@H](CC(=O)N3CCCCC3)C(=O)N(Cc3cccc4ccccc34)C1=C[C@H](C1CCCC1)O[C@@H]2C	x	9	x	x	x	x	x	x
Cc1ccc(-c2csc(NC(=O)c3ccccc3F)c2C(=O)O)cc1	20	42*	1	0	7	142	29	4.6*
CC[C@@H]1C=C(C(=O)O)[C@H](c2ccc(Cl)c(Cl)c2)N1S(=O)(=O)c1ccc(C)cc1	-1	46*	4	1	7	454	41*	12*
O=C(O)CC(NC(=O)c1sc2ccccc2c1Cl)c1ccc(OC2CCCC2)cc1 (stereo not drawn)	-4	59*	-1	-2	-15	278	73*	25*	dCAG dye DR=i
O=C1C=C(O)c2c(O)cc(O)c(O)c2C1=O	-6	56*	-2	6	-7	155	20	5.2*
O=C(COC(=O)COc1ccccc1)Nc1ncc([N+](=O)[O-])s1	0	34	1	-2	13	192	x	x
O=C(CSc1nnc(SCc2cccc3ccccc23)s1)Nc1ccc(C(=O)O)cc1	1	67*	-1	1	7	178	68*	30*
Cc1nnc(NC(=O)CC(C)c2ccccc2)s1 (stereo not drawn)	-1	-6	-1	0	2	322	x	x
CC(C)C(C(=O)NCc1ccccc1)N1CCN(CCN2CCOCC2)CC1 (stereo not drawn)	x	1	x	x	x	x	x	x
Cc1[nH]c2c(ccc3cccnc32)c1C	-14	-1	-5	-2	1	449	x	x
CS(=O)(=O)Nc1ccc(C(=O)CC(=O)Nc2ccc([N+](=O)[O-])cc2)cc1	-5	37*	-1	1	-4	300	14	9.4*
Cc1ccc(N2CC(C(=O)N3CCC(C(=O)Nc4ccc(Br)cc4)CC3)CC2=O)cc1 (stereo not drawn)	4	2	-2	0	-13	446	x	x
O=C(CSc1nc2sc3c(c2c(=O)n1-c1ccc(Cl)cc1)CCCC3)c1ccccc1Cl	x	11	x	x	x	x	x	x
CCOc1ccc(-n2c(SCC(=O)Nc3ccc(S(=O)(=O)Nc4nccs4)cc3)nnc2-c2ccc(C(C)(C)C)cc2)cc1	x	60*	x	x	x	x	55*	25*
Cc1cc(NC(=O)COc2ccc(F)c(Cl)c2)no1	0	1	-1	1	8	139	x	x
COc1ccc(OC)c(/C=N/N=C2\SCC(=O)N2Cc2ccco2)c1	0	-2	-1	2	-1	266	x	x
O=C(O)Cn1c(SCCOc2ccccc2)nc2ccccc21	-1	5	-1	0	1	664	x	x
SMILES	Granule exo inh	rCAG RNA binder	V-ATPase pHluor	MPTP inh	Beta2AR agonist	T cell modulator	rCAG bind conf	DNA CAG counter	others
O=C(Nc1nccs1)c1cc(-c2ccco2)nc2ccccc12	1	38*	5	0	-2	320	25	17*
CCc1nnc(NS(=O)(=O)c2ccc(NC(=O)C(c3ccccc3)c3ccccc3)cc2)s1	2	84*	-6	10	9	696	72*	34*	dCAG dye DR=9.2*
Cc1cc(C)n2nc(C(=O)Nc3ccc(S(=O)(=O)N4CCCCC4)cc3)nc2n1	1	-1	-1	-4	0	363	x	x
CCOC(=O)C1=C(CSc2nc3c(cc2C#N)CN(C)CC3)OC(N)=C(C#N)C1c1ccc(Cl)cc1 (stereo not drawn)	2	35*	-3	0	6	192	19	11*
Cc1c(CCC(=O)NCCC(=O)O)c(=O)oc2c(C)c3oc4c(c3cc12)CCCC4	-11	42*	-1	0	5	191	38*	10*
O=S(=O)(NCc1ccccc1)c1ccc(-c2cnc(C3CC3)o2)cc1	-2	-2	-3	-1	-7	341	x	x
N#CC1=C(N)NC(SCC(=O)c2ccccc2)=C(C#N)C12CCCC2	-6	10	1	19	-8	310	x	x
C=CCN1[C@@H](CC(C)C)COc2cc(F)ccc2S1(=O)=O	x	2	x	x	x	x	x	x
COc1cccc(NC(=O)Cn2cc(C=O)c3ccccc32)c1	-6	1	-3	1	0	241	x	x
CCN(CC)c1ccc(/C=N/NC(=O)Cc2nnc(NC(=O)Nc3ccccc3)s2)cc1	2	60*	2	8	28	235	40*	27*
FC(F)(F)c1ccccc1/C=N/n1c(COc2ccccc2)n[nH]c1=S	5	44*	5	1	9	572	28	5.5*
COC(=O)c1ccc(N2NC(=O)/C(=C/c3ccc(-c4ccc(Cl)c(C(=O)O)c4)o3)C2=O)cc1	-1	41*	4	3	4	x	69*	29*
O=C(O)c1cccc(NC(=O)c2cccc(S(=O)(=O)N3CCc4ccccc4C3)c2)c1	6	37*	0	-2	0	390	23	4.5*
COc1ccc(OCC(C)CN2CCC(C(O)(c3ccccc3)c3ccccc3)CC2)cc1 (stereo not drawn)	x	1	x	x	x	x	x	x
CCN(C(=O)CSc1nnc(-c2cccnc2)n1Cc1ccco1)c1ccccc1C	x	1	x	x	x	x	x	x

From PubChem
